Source: ChEMBL document CHEMBL4342512, “Discovery of [1,2,4]Triazolo[1,5-a]pyridine Derivatives as Potent and Orally Bioavailable RORγt Inverse Agonists” (ACS Med Chem Lett, 2020)
Converted amounts (≈) assume the structure as drawn.

Experiments:
[1] = Metabolic stability in human liver microsomes assessed as intrinsic clearance; format: ADME, Microsome
[2] = Metabolic stability in mouse liver microsomes assessed as intrinsic clearance; format: ADME, Microsome
[3] = Volume of distribution at steady state in mouse at 2 umol/kg, po and 1 umol/kg, iv administered using cassette dosing; format: ADME, organism-based; conditions: in vivo, read-out: Vdss
Summary of the method: (§1)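 Mouse PK by cassette dosing. The combined compounds were given orally at 2 μmol/kg and intravenously at 1 μmol/kg. PK parameters were derived from the plasma profiles.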

[4] = Clearance in mouse at 2 umol/kg, po and 1 umol/kg, iv administered using cassette dosing; format: ADME, organism-based; conditions: in vivo; summary of the method: as §1
[5] = Apparent permeability across apical to basolateral side in human Caco2 cells; format: ADME, cell-based; conditions: Caco-2
Summary of the method: (§2)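 Bidirectional permeability was measured in the apical-to-basolateral and basolateral-to-apical directions.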

[6] = Bioavailability in mouse at 2 umol/kg, po and 1 umol/kg, iv administered using cassette dosing; format: ADME, organism-based; conditions: in vivo; summary of the method: as §1
[7] = Apparent permeability across basolateral to apical side in human Caco2 cells; format: ADME, cell-based; conditions: Caco-2; summary of the method: as §2
[8] = Half life in mouse at 2 umol/kg, po administered using cassette dosing; format: ADME, organism-based; conditions: in vivo; summary of the method: as §1
[9] = Unbound clearance in mouse at 2 umol/kg, po and 1 umol/kg, iv administered using cassette dosing; format: ADME, organism-based; conditions: in vivo; summary of the method: as §1
[10] = Solubility of compound in aqueous medium at pH 6.8; format: physicochemical
Summary of the method: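 Solubility was measured in the second fluid of the Japanese Pharmacopoeia Disintegration Test (pH 6.8).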

[11] = Half life in mouse at 1 umol/kg, iv administered using cassette dosing; format: ADME, organism-based; conditions: in vivo; summary of the method: as §1
[12] = Protein binding in human plasma; format: ADME, cell-free; conditions: read-out: PPB (converted)
Summary of the method: (§3)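 Plasma protein binding was determined in human or mouse plasma.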

[13] = AUC in mouse at 2 umol/kg, po administered using cassette dosing; format: ADME, organism-based; conditions: in vivo; summary of the method: as §1
[14] = Protein binding in mouse plasma; format: ADME, cell-free; conditions: read-out: PPB (converted); summary of the method: as §3
[15] = Drug metabolism in human hepatocytes assessed as cyclopentyl derived oxidative adduct formation by mass spectrometry; format: ADME, cell-based, Hepatocyte
[16] = Drug metabolism in human hepatocytes assessed as central triazolo-pyridine core derived metabolic soft spot formation by mass spectrometry; format: ADME, cell-based, Hepatocyte

CLH [1] | CLH [2] | Vd [3] | clearance [4] | Papp A→B [5] | bioavailability [6] | Papp B→A [7] | half-life [8] | CL free [9] | solubility [10] | half-life [11] | fraction unbound [12] | AUC [13] | fraction unbound [14] | Structure (SMILES) | also measured
0.059 mL/min/mg |  |  |  |  |  |  |  |  |  |  |  |  |  | Cc1ccc(C(=O)Nc2cc3nncn3c(CN3CCN(C(=O)C4CCCC4)[C@@H](C)C3)c2C)cn1 | 
< 0.01 mL/min/mg |  |  |  |  |  |  |  |  |  |  |  |  |  | Cc1ccc(C(=O)Nc2cn3ncnc3c(CN3CCN(C(=O)C4CCC(F)(F)C4)[C@@H](C)C3)c2C)cn1 (stereo partly specified) | 
0.088 mL/min/mg | 0.11 mL/min/mg | 1.6 L/kg | 33.3 mL/min/kg | 40 ×10⁻⁶ cm/s | 48% | 55 ×10⁻⁶ cm/s | 42 min | 46 L/h/kg | 71 µM (≈ 32.1 µg/mL) | 42 min | 0.003 | 0.49 µM·h | 0.043 | Cc1ccc(C(=O)Nc2cc(F)cc(CN3CCN(C(=O)C4CCCC4)[C@@H](C)C3)c2C)cn1 | 
0.032 mL/min/mg | 0.011 mL/min/mg | 0.77 L/kg | 18.3 mL/min/kg | 2.5 ×10⁻⁶ cm/s | 47% | 46 ×10⁻⁶ cm/s | 72 min | 5.3 L/h/kg | 190 µM (≈ 90.4 µg/mL) | 84 min | 0.227 | 0.84 µM·h | 0.212 | Cc1ccc(C(=O)Nc2cn3ncnc3c(CN3CCN(C(=O)C4CCCC4)[C@@H](C)C3)c2C)cn1 | Drug metabolism [15]: Metabolite_Detected; Drug metabolism [16]: Metabolite_Notdetected
0.02 mL/min/mg |  |  |  |  |  |  |  |  |  |  |  |  |  | Cc1ccc(C(=O)Nc2cn3ncnc3c(CN3CCN(C(=O)CC(C)C)[C@@H](C)C3)c2C)cn1 | 
0.24 mL/min/mg |  |  |  |  |  |  |  |  |  |  |  |  |  | Cc1ccc(C(=O)Nc2cn3ncnc3c(CN3CCN(C(=O)C(C)C)[C@@H](C)C3)c2C)cn1 | 
0.021 mL/min/mg |  |  |  |  |  |  |  |  |  |  |  |  |  | Cc1ccc(C(=O)Nc2cn3ncnc3c(CN3CCN(C(=O)c4ccccc4)[C@@H](C)C3)c2C)cn1 | 
0.01 mL/min/mg | 0.03 mL/min/mg | 0.8 L/kg | 2.5 mL/min/kg | 31 ×10⁻⁶ cm/s | 120% | 51 ×10⁻⁶ cm/s | 216 min | 1.1 L/h/kg | 170 µM (≈ 97.3 µg/mL) | 234 min | 0.082 | 15 µM·h | 0.135 | Cc1ccc(C(=O)Nc2cn3ncnc3c(O[C@H]3CCN(C(=O)CC(C(F)(F)F)C(F)(F)F)[C@@H](C)C3)c2C)cn1 | 
< 0.01 mL/min/mg |  |  |  |  |  |  |  |  |  |  |  |  |  | Cc1ccc(C(=O)Nc2cn3ncnc3c(CN3CCN(C(=O)C4CCOCC4)[C@@H](C)C3)c2C)cn1 | 
< 0.01 mL/min/mg |  |  |  |  |  |  |  |  |  |  |  |  |  | Cc1ccc(C(=O)Nc2cn3ncnc3c(CN3CCN(C(=O)CCC(F)(F)F)[C@@H](C)C3)c2C)cn1 | 
0.028 mL/min/mg |  |  |  |  |  |  |  |  |  |  |  |  |  | Cc1ccc(C(=O)Nc2cn3ncnc3c(O[C@@H]3CCN(C(=O)CC(C(F)(F)F)C(F)(F)F)[C@@H](C)C3)c2C)cn1 | 
< 0.01 mL/min/mg | < 0.01 mL/min/mg | 1.1 L/kg | 18.3 mL/min/kg | 9.6 ×10⁻⁶ cm/s | 110% | 36 ×10⁻⁶ cm/s | 66 min | 4.5 L/h/kg | 200 µM (≈ 114 µg/mL) | 60 min | 0.139 | 2.3 µM·h | 0.233 | Cc1ccc(C(=O)Nc2cn3ncnc3c(CN3CCN(C(=O)CC(C(F)(F)F)C(F)(F)F)[C@@H](C)C3)c2C)cn1 | 
